Experimental data published in PubChem BioAssay AID624466 (The Scripps Research Institute Molecular Screening Center, 2012).
Screen size: about 360,000 compounds; about 5,400 (1.5%) were called active. The sample as a whole holds a higher share of actives than the screen did. Unmarked numbers belong to inactive results.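 Rule for the calls: active = inhibition above a per-plate cutoff, the mean inhibition of test compounds on that plate plus 3 SD (cut at about 49% in these data); inactive = the rest.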

Target: Trace amine-associated receptor 1 (Homo sapiens) (UniProt Q96RJ0)
Sequence (Q96RJ0 whole entry, looked up): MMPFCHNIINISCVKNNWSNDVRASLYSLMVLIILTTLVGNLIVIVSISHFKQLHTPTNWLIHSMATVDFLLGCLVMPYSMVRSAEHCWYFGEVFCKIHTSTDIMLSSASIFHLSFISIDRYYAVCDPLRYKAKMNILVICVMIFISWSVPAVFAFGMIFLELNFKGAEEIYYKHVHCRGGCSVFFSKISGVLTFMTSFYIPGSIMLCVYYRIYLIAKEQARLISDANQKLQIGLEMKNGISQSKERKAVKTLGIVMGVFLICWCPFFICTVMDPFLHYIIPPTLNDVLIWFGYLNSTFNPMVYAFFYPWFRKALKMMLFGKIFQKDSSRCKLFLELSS
Assay: blockers of beta-PEA-driven TAAR1 calcium signal – Fluo-8 calcium fluorescence, CHO RD-HGA16 cells, primary screen (AID 624466);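 note: 0% = DMSO plus EC80 beta-PEA response and 100% = DMSO alone without agonist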
Conditions: CHO RD-HGA16 TAAR1, Fluo-8 calcium fluorescence, antagonist; at 3 µM; hits give high values
Procedure, shortened: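 Test system – hTAAR1-expressing CHO RD-HGA16 cells, Gα16-coupled · Also added – β-PEA at EC80 concentration, post-compound challenge · Compound – 3 µM, single point · Incubation – dye loading 75 min at 37 °C, then 30 min room temperature · Measured by – Fluo-8 intracellular calcium dye fluorescence, real-time kinetic reads · Benchmarks – vehicle and agonist controls · Replicates – singlicate, one well per test compound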

In order of falling inhibition:
1. COc1ccc2sc(-c3ccc(S(C)(=O)=O)cc3)c(C#Cc3cncn3C)c2c1  47.9%
2. O=C1N[C@@H](c2ccccc2)COC(=O)[C@H](Cc2ccc(F)cc2)C/C=C\C[C@@H]1CC(=O)N(CCO)Cc1ccccc1  42.8%
3. Cc1cc(NCCc2c[nH]c3ccccc23)ccc1Oc1cccnc1  21.6%
4. OC(c1ccccc1)(c1ccccc1)C1CCN(CCCOc2ccccc2)CC1  19.2%
5. N#Cc1ccc(OCCCN2CCC(C(O)(c3ccccc3)c3ccccc3)CC2)c(F)c1  18.2%
6. CCOC(=O)N1CCN(C(=O)C[C@@H]2C[C@@]3(C(=O)OC)CCCCC=C3N(CCC3=CCCCC3)C2=O)CC1  16.7%
7. Cc1ccccc1CN1C(=O)CSCC1(C)C(=O)Nc1c(C)cccc1C (stereo unspecified)  -0.37%
8. COC(=O)C1=C(C)N(Cc2cccc(C(F)(F)F)c2)C(=NCc2ccccc2)NC1c1ccccc1C(F)(F)F (stereo unspecified)  -4.18%
9. COc1ccc(C2=CN(Cc3ccccc3)C(c3ccc(OC)cc3)CC2=O)cc1 (stereo unspecified)  -4.92%
10. COc1cccc(OCc2cc(/C=N/NC(=O)c3nc(Cl)c(Cl)c(N)c3Cl)ccc2OC)c1  -5%
11. O=C1CCC/C=C/C[C@@H](CC(=O)N(CCO)Cc2ccccc2)C(=O)NC[C@H](c2ccccc2)O1  -5.27%
12. COc1cc(OC)cc(-c2sc3ccc(OC)cc3c2-c2ccc3cc[nH]c3c2)c1  -5.68%
13. COC(=O)[C@H](CC(C)C)NS(=O)(=O)c1c(F)cccc1F  -8.02%
14. CCC(C(=O)NC(C)(C)C)n1c(-c2ccccc2)nc2ccccc21 (stereo unspecified)  -9.33%
15. CN(C)C(=O)N1CCN(C(=O)[C@@H](Cc2ccccc2)NC(=O)[C@H]2O[C@@H](n3ccc(N)nc3=O)[C@H](O)[C@@H]2O)CC1  -11.3%
16. COc1ccc(C(C(=O)Nc2c(C)cccc2C)N2CCN(c3ccc(C)cc3)CC2)cc1 (stereo unspecified)  -16.4%
17. COc1ccc2[nH]c(C(=O)Nc3ccccc3Cl)cc2c1  -23.7%

For `O=C1NC[C@@H](c2ccccc2)OC(=O)[C@H](Cc2ccc(F)cc2)CC/C=C/C[C@H]1CC(=O)N(CCO)Cc1ccccc1`, the inhibition was 74% (active).
With `COc1ccc2[nH]c(C(=O)N/N=C/c3cc(OC)c(OC)c(OC)c3)cc2c1` the inhibition was 50.5% (active).
In the case of `COc1ccc2sc(-c3ccc(S(C)(=O)=O)cc3)c(-c3ccc(C(N)=O)cc3)c2c1`, the inhibition was 50.5% (active).
With `OC(c1ccccc1)(c1ccccc1)C1CCN(CCCOc2ccc(-c3ccsc3)cc2)CC1` the inhibition was 51.2% (active).
